{"source": "ChEMBL document CHEMBL3734747", "about": "“Varioxiranols A-G and 19-O-Methyl-22-methoxypre-shamixanthone, PKS and Hybrid PKS-Derived Metabolites from a Sponge-Associated Emericella variecolor Fungus” (J Nat Prod, 2015)", "key": {"HepG2 [1]": {"tested_on": "HepG2", "assay": "Cytotoxicity against human HepG2 cells upto 100 uM by MTT assay", "type": "cell-based"}, "HepG2 [2]": {"tested_on": "HepG2", "assay": "Inhibition of oleic acid-induced lipid accumulation in human HepG2 cells at 10 uM by oil red O staining analysis", "type": "functional, cell-based", "summary_of_the_method": "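HepG2 cells in DMEM with 10% FBS and penicillin/streptomycin, grown to 70–80% confluence, preloaded with 100 μM oleic acid for 12 h, then given compound at 10 μM in DMEM/100 μM oleic acid for another 6 h. Statin positive control and DMEM/oleic acid blank. Oil Red O staining read by spectrophotometry at 358 nm. n = 8, experiment repeated in triplicate, mean ± SEM.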"}, "HepG2 [3]": {"tested_on": "HepG2", "assay": "Inhibition of oleic acid-induced triglyceride level in human HepG2 cells at 10 uM", "type": "functional, cell-based", "summary_of_the_method": "(§1)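 HepG2 cells at 70–80% confluence exposed to 100 μM oleic acid in DMEM for 12 h, then compound at 10 μM plus 100 μM oleic acid for 6 h. Statin positive control. Intracellular total cholesterol and triglyceride measured with commercial kits. n = 3, experiment repeated in triplicate, mean ± SEM.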"}, "HepG2 [4]": {"tested_on": "HepG2", "assay": "Inhibition of oleic acid-induced total cholesterol level in human HepG2 cells at 10 uM", "type": "functional, cell-based", "summary_of_the_method": "as §1"}, "HepG2 [5]": {"tested_on": "HepG2", "assay": "Decrease in acetyl-CoA carboxylase mRNA level in human HepG2 cells by RT-PCR analysis", "type": "functional, cell-based"}, "HepG2 [6]": {"tested_on": "HepG2", "assay": "Decrease in SREBP-1c mRNA level in human HepG2 cells by RT-PCR analysis", "type": "functional, cell-based"}, "HepG2 [7]": {"tested_on": "HepG2", "assay": "Decrease in fatty acid synthase mRNA level in human HepG2 cells by RT-PCR analysis", "type": "functional, cell-based"}}, "note": "Active and inactive are the calls of the source. No cut-off for these calls is given here.", "data": [{"compound": "C/C=C/[C@H](O)[C@H](O)/C=C/c1cccc(OC)c1CO", "values": [{"measurement": "Activity", "setting": "HepG2 [1]", "value": "Non-toxic"}, {"measurement": "inhibition", "setting": "HepG2 [2]", "value": "Active"}, {"measurement": "inhibition", "setting": "HepG2 [3]", "value": "inactive"}]}, {"compound": "CCC[C@H](O)[C@H](O)/C=C/c1cccc(OC)c1CO", "values": [{"measurement": "inhibition", "setting": "HepG2 [4]", "value": "inactive"}, {"measurement": "Activity", "setting": "HepG2 [1]", "value": "Non-toxic"}, {"measurement": "inhibition", "setting": "HepG2 [2]", "value": "Active"}, {"measurement": "inhibition", "setting": "HepG2 [3]", "value": "Active"}]}, {"compound": "C=C(C)[C@H]1COc2c(C)cc(O)c(C(=O)c3c(O)ccc(CC=C(C)C)c3O)c2[C@@H]1O", "values": [{"measurement": "inhibition", "setting": "HepG2 [5]", "value": "Active"}, {"measurement": "inhibition", "setting": "HepG2 [4]", "value": "Active"}, {"measurement": "Activity", "setting": "HepG2 [1]", "value": "Non-toxic"}, {"measurement": "inhibition", "setting": "HepG2 [2]", "value": "Active"}, {"measurement": "inhibition", "setting": "HepG2 [3]", "value": "Active"}, {"measurement": "inhibition", "setting": "HepG2 [6]", "value": "Active"}, {"measurement": "inhibition", "setting": "HepG2 [7]", "value": "Active"}]}]}
